{
  "source": "ChEMBL document CHEMBL3244134",
  "about": "“Potential anticancer agents. 16. Methotrexate analogues with a modified peptide side chain” (J Med Chem, 1978)",
  "key": {"[1]": {"test": "Toxicity in Wistar rat administered as single dose", "assay_type": "organism-based", "conditions": "in vivo", "in_short": "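LD50 determined from single doses in Wistar rats, reported in mg/kg and mmol/kg.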"}, "L1210 [2]": {"test_system": "L1210", "test": "Antitumor activity against mouse L1210 cells allografted in BDF1 mouse assessed as increase in life span at 50 mg/kg administered 6 times starting 24 hrs post challenge relative to control", "assay_type": "functional", "conditions": "L1210, 24 h", "in_short": "(§1)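 L1210 leukemia: BDF1 mice inoculated ip with 10⁶ leukemic cells. Treatment started 24 h after inoculation, given daily in aqueous solution at pH 8.0–8.4. Survival of treated mice compared with untreated controls, expressed as %ILS = (T/C − 1) × 100.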"}, "L1210 [3]": {"test_system": "L1210", "test": "Antitumor activity against mouse L1210 cells allografted in BDF1 mouse assessed as increase in life span at 78 mg/kg administered 9 times starting 24 hrs post challenge relative to control", "assay_type": "functional", "conditions": "L1210, 24 h", "in_short": "as §1"}, "W256 [4]": {"test_system": "W256", "test": "Antitumor activity against rat Walker 256 cells allografted in rat assessed as tumor growth inhibition at 60 mg/kg administered 14 times starting 7 days post challenge relative to control", "conditions": "W256, 7 days, read-out: TGI"}, "L1210 [5]": {"test_system": "L1210", "test": "Antitumor activity against mouse L1210 cells allografted in BDF1 mouse assessed as increase in life span at 10 mg/kg administered 8 times starting 24 hrs post challenge relative to control", "assay_type": "functional", "conditions": "L1210, 24 h", "in_short": "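BDF1 mice inoculated ip with 10⁶ L1210 leukemia cells; daily dosing in aqueous solution at pH 8.0–8.4 starting 24 h after inoculation. Increase in life span computed as %ILS = (T/C − 1) × 100.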"}, "W256 [6]": {"test_system": "W256", "test": "Antitumor activity against […] 256 cells allografted in rat assessed as tumor growth inhibition at 8 mg/kg administered 14 times starting 24 hrs post challenge relative to control", "assay_type": "functional", "conditions": "W256, 24 h, read-out: TGI"}, "L1210 [7]": {"test_system": "L1210", "test": "Antitumor activity against mouse L1210 cells allografted in BDF1 mouse assessed as increase in life span at 90 mg/kg administered 9 times starting 24 hrs post challenge relative to control", "assay_type": "functional", "conditions": "L1210, 24 h", "in_short": "as §1"}, "L1210 [8]": {"test_system": "L1210", "test": "Antitumor activity against mouse L1210 cells allografted in BDF1 mouse assessed as increase in life span at 23 mg/kg administered 7 times starting 24 hrs post challenge relative to control", "assay_type": "functional", "conditions": "L1210, 24 h", "in_short": "as §1"}, "L1210 [9]": {"test_system": "L1210", "test": "Antitumor activity against mouse L1210 cells allografted in BDF1 mouse assessed as increase in life span at 33 mg/kg administered 6 times starting 24 hrs post challenge relative to control", "assay_type": "functional", "conditions": "L1210, 24 h", "in_short": "as §1"}, "L1210 [10]": {"test_system": "L1210", "test": "Antitumor activity against mouse L1210 cells allografted in BDF1 mouse assessed as increase in life span at 45 mg/kg administered 10 times starting 24 hrs post challenge relative to control", "assay_type": "functional", "conditions": "L1210, 24 h", "in_short": "as §1"}, "W256 [11]": {"test_system": "W256", "test": "Antitumor activity against […] 256 cells allografted in rat assessed as tumor growth inhibition at 40 mg/kg administered 9 times starting 7 days post challenge relative to control", "conditions": "W256, 7 days, read-out: TGI"}, "L1210 [12]": {"test_system": "L1210", "test": "Antitumor activity against mouse L1210 cells allografted in BDF1 mouse assessed as increase in life span at 25 mg/kg administered 6 times starting 24 hrs post challenge relative to control", "assay_type": "functional", "conditions": "L1210, 24 h", "in_short": "as §1"}, "L1210 [13]": {"test_system": "L1210", "test": "Antitumor activity against mouse L1210 cells allografted in BDF1 mouse assessed as increase in life span at 20 mg/kg administered 7 times starting 24 hrs post challenge relative to control", "assay_type": "functional", "conditions": "L1210, 24 h", "in_short": "as §1"}},
  "note": "Several values for one entry are separate records, joined by “and”; a condition that tells them apart may be missing. Equal entries are not always repeated.",
  "data": [
    {"smiles": "CN(CC(=O)O)C(=O)c1ccc(N(C)Cc2cnc3nc(N)nc(N)c3n2)cc1.O", "values": [
      {"measurement": "LD50", "setting": "[1]", "result": "400 mg/kg and 920 µmol/kg"},
      {"measurement": "ILS at 50 mg/kg", "setting": "L1210 [2]", "result": 0, "unit": "%"}
    ]},
    {"smiles": "CCC(NC(=O)c1ccc(N(C)Cc2cnc3nc(N)nc(N)c3n2)cc1)C(=O)O", "note": "(stereo not given)", "values": [
      {"measurement": "LD50", "setting": "[1]", "result": "925 mg/kg and 2250 µmol/kg"},
      {"measurement": "ILS at 78 mg/kg", "setting": "L1210 [3]", "result": 16, "unit": "%"},
      {"measurement": "inhibition in vivo at 60 mg/kg", "setting": "W256 [4]", "result": 47, "unit": "%"}
    ]},
    {"smiles": "CN(Cc1cnc2nc(N)nc(N)c2n1)c1ccc(C(=O)NCCCC(=O)O)cc1.O", "values": [
      {"measurement": "LD50", "setting": "[1]", "result": "106 mg/kg and 250 µmol/kg"},
      {"measurement": "ILS at 10 mg/kg", "setting": "L1210 [5]", "result": 0, "unit": "%"},
      {"measurement": "inhibition in vivo at 8 mg/kg", "setting": "W256 [6]", "result": 55, "unit": "%"}
    ]},
    {"smiles": "CC(C)C[C@H](NC(=O)c1ccc(N(C)Cc2cnc3nc(N)nc(N)c3n2)cc1)C(=O)O", "values": [
      {"measurement": "ILS at 90 mg/kg", "setting": "L1210 [7]", "result": 24, "unit": "%"}
    ]},
    {"smiles": "CN(Cc1cnc2nc(N)nc(N)c2n1)c1ccc(C(=O)NCC(=O)O)cc1", "values": [
      {"measurement": "LD50", "setting": "[1]", "result": "250 mg/kg and 650 µmol/kg"},
      {"measurement": "ILS at 23 mg/kg", "setting": "L1210 [8]", "result": 0, "unit": "%"}
    ]},
    {"smiles": "CC(NC(=O)c1ccc(N(C)Cc2cnc3nc(N)nc(N)c3n2)cc1)C(=O)O.O", "note": "(stereo not given)", "values": [
      {"measurement": "LD50", "setting": "[1]", "result": "349 mg/kg and 810 µmol/kg"},
      {"measurement": "ILS at 33 mg/kg", "setting": "L1210 [9]", "result": 0, "unit": "%"}
    ]},
    {"smiles": "CN(Cc1cnc2nc(N)nc(N)c2n1)c1ccc(C(=O)N[C@@H](Cc2ccccc2)C(=O)O)cc1.O", "values": [
      {"measurement": "LD50", "setting": "[1]", "result": "500 mg/kg and 1020 µmol/kg"},
      {"measurement": "ILS at 45 mg/kg", "setting": "L1210 [10]", "result": 14, "unit": "%"},
      {"measurement": "inhibition in vivo at 40 mg/kg", "setting": "W256 [11]", "result": 58, "unit": "%"}
    ]},
    {"smiles": "CN(Cc1cnc2nc(N)nc(N)c2n1)c1ccc(C(=O)NCCC(=O)O)cc1.O", "values": [
      {"measurement": "LD50", "setting": "[1]", "result": "250 mg/kg and 580 µmol/kg"},
      {"measurement": "ILS at 25 mg/kg", "setting": "L1210 [12]", "result": 19, "unit": "%"}
    ]},
    {"smiles": "CC(C)C(NC(=O)c1ccc(N(C)Cc2cnc3nc(N)nc(N)c3n2)cc1)C(=O)O", "note": "(stereo not given)", "values": [
      {"measurement": "LD50", "setting": "[1]", "result": "200 mg/kg and 470 µmol/kg"},
      {"measurement": "ILS at 20 mg/kg", "setting": "L1210 [13]", "result": 0, "unit": "%"}
    ]}
  ]
}
